Where a SMILES comes first, the peptide text is derived from it. [ ]: non-standard residue; d: D form. d(β3hP) = O=C(O)C[C@H]1CCCN1; β3hP = O=C(O)C[C@@H]1CCCN1

Holding throughout (format): functional, tissue-based
The target in assay [1] is Delta-type opioid receptor (Mus musculus, UniProt P32300). In words: Agonist activity at delta opioid receptor in mouse vas deferens assessed as inhibition of electrically-stimulated muscle contraction. In short, it runs like this: (§1)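 Isolated tissue bioassays used MVD for line 1 and GPI/LMMP for […]. IC50 is the mean of at least four experiments, obtained by nonlinear least-squares fitting to the Hill equation.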
Delta-type opioid receptor, sequence (P32300 whole entry): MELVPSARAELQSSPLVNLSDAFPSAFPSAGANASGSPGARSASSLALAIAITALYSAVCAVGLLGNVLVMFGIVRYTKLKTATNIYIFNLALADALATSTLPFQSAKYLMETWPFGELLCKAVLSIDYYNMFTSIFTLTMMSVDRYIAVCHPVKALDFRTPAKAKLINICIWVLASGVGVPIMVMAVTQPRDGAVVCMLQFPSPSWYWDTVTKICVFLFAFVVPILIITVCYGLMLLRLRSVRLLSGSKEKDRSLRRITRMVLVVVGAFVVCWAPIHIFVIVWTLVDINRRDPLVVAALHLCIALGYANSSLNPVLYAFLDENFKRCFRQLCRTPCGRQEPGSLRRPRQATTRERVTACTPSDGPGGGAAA

The next assay concerns the target Mu-type opioid receptor (Cavia porcellus, UniProt P97266). In words: Agonist activity at mu opioid receptor in guinea pig ileum assessed as inhibition of electrically-stimulated muscle contraction. The method, boiled down:
as §1

For assay [2], the target named is Delta-type opioid receptor (Mus musculus) (UniProt P32300). In words: Agonist activity at delta opioid receptor in mouse vas deferens assessed as inhibition of electrically-stimulated muscle contraction at 1 uM.
Delta-type opioid receptor (Mus musculus), sequence (P32300 whole entry): as above

Mu-type opioid receptor, sequence (P97266 whole entry): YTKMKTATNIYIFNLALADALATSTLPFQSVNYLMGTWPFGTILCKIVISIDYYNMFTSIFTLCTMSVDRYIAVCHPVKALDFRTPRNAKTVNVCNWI

The IC50 is the concentration at which inhibition is half-maximal. `NC(=O)[C@H](Cc1ccccc1)NC(=O)[C@H](Cc1ccccc1)NS(=O)(=O)[C@@H]1CCN(C(=O)[C@@H](N)Cc2ccc(O)cc2)C1`: the values for the 50% inhibitory concentration (IC50) (in assay [1]; on Mu-type opioid receptor) were 390 nM and 220 nM, respectively.

For orientation: inhibition means the share of the control response that was lost under treatment. For the compound `NC(=O)[C@H]1CCCN1C(=O)[C@H](Cc1ccccc1)NC(=O)C[C@@H]1CCCN1C(=O)[C@@H](N)Cc1ccc(O)cc1` (H-Y[β3hP]F[dP]-NH2), the 50% inhibitory concentration (IC50) at Mu-type opioid receptor is 1100 nM. Also, the inhibition in assay [2] was determined as 33.7%.

As to `NC(=O)[C@H](Cc1ccccc1)NC(=O)[C@H](Cc1ccccc1)NS(=O)(=O)[C@H]1CCN(C(=O)[C@@H](N)Cc2ccc(O)cc2)C1`, the half-inhibitory concentration (IC50) in assay [1] turned out to be 530 nM; on Mu-type opioid receptor it was 260 nM.

On to `NC(=O)[C@H](Cc1ccccc1)NC(=O)[C@H](Cc1ccccc1)NC(=O)C[C@H]1CCCN1C(=O)[C@@H](N)Cc1ccc(O)cc1`, for which the IC50 in assay [1] was found to be 1900 nM; on Mu-type opioid receptor, 420 nM.

For `NC(=O)[C@H]1CCCN1C(=O)[C@H](Cc1ccccc1)NC(=O)C[C@H]1CCCN1C(=O)[C@@H](N)Cc1ccc(O)cc1` (H-Y[d(β3hP)]F[dP]-NH2), the 50% inhibitory concentration (IC50) amounted to 96 nM in assay [1] and 17 nM at Mu-type opioid receptor.

Regarding `NC(=O)[C@H](Cc1ccccc1)NC(=O)[C@H](Cc1ccccc1)NS(=O)(=O)C[C@@H]1CCCN1C(=O)[C@@H](N)Cc1ccc(O)cc1`, the IC50 in assay [1] is 1100 nM; at Mu-type opioid receptor, 730 nM.

Consider `NC(=O)[C@H](Cc1ccccc1)NC(=O)[C@H](Cc1ccccc1)NC(=O)C[C@@H]1CCCN1C(=O)[C@@H](N)Cc1ccc(O)cc1`, for which the figures for the 50% inhibitory concentration (IC50) (in assay [1]; on Mu-type opioid receptor) were 1300 nM and 260 nM, respectively.

For the compound `NC(=O)[C@H](Cc1ccccc1)NC(=O)[C@H](Cc1ccccc1)NS(=O)(=O)C[C@H]1CCCN1C(=O)[C@@H](N)Cc1ccc(O)cc1`, the IC50 at Mu-type opioid receptor was 2700 nM. Besides, the inhibition in assay [2] came to 36%.

These data come from ChEMBL document CHEMBL1250485, “Synthesis and activity of endomorphin-2 and morphiceptin analogues with proline surrogates in position 2” (Eur J Med Chem, 2010).
